According to ChEMBL document CHEMBL1131161 (J Med Chem, 1998):

What was measured:
[1] = biological target: T1, Mineralocorticoid receptor (Homo sapiens, UniProt P08235); test: Inhibitory activity (IC50) against human mineralocorticoid receptor expressed in CV-1 cells; format: cell-based
T1 sequence (P08235 whole entry): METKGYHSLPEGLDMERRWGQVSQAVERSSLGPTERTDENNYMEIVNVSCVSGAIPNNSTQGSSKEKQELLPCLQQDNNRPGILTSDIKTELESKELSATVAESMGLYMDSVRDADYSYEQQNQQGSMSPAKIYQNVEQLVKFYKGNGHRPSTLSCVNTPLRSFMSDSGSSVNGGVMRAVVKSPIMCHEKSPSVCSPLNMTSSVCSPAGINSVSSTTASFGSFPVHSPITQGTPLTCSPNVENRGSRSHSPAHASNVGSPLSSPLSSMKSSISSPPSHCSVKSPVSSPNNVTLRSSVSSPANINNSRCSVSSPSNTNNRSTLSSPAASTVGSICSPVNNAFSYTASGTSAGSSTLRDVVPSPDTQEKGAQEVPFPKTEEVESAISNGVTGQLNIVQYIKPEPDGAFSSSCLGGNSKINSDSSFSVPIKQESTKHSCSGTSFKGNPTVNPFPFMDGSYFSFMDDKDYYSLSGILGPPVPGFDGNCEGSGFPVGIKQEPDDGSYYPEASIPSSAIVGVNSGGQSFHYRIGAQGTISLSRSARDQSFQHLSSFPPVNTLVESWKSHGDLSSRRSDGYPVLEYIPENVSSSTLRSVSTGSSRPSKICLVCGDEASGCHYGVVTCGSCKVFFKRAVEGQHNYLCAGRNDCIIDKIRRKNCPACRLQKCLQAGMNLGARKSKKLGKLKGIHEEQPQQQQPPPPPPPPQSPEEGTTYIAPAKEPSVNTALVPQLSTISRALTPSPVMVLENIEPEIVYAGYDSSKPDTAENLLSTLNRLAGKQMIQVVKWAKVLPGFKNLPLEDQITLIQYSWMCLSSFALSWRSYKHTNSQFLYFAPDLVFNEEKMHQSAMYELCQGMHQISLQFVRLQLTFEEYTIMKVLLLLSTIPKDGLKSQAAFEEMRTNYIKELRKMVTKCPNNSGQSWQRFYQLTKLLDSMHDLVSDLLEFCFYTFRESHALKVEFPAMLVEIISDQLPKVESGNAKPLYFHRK
In short: (§1)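 Cotransfection assays in CV-1 cells with a luciferase reporter, read as normalized LUC expression. In antagonist mode, the reference agonists were DHT for hAR, dexamethasone for hGR and aldosterone for hMR. Antagonist efficacy was expressed as the percent of maximal inhibition of the agonist. Values are means of at least three separate experiments in triplicate, or of two experiments.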

Glucocorticoid receptor = biological target: T2, Glucocorticoid receptor (Homo sapiens, UniProt P04150); test: biochemical
T2 sequence (P04150 whole entry): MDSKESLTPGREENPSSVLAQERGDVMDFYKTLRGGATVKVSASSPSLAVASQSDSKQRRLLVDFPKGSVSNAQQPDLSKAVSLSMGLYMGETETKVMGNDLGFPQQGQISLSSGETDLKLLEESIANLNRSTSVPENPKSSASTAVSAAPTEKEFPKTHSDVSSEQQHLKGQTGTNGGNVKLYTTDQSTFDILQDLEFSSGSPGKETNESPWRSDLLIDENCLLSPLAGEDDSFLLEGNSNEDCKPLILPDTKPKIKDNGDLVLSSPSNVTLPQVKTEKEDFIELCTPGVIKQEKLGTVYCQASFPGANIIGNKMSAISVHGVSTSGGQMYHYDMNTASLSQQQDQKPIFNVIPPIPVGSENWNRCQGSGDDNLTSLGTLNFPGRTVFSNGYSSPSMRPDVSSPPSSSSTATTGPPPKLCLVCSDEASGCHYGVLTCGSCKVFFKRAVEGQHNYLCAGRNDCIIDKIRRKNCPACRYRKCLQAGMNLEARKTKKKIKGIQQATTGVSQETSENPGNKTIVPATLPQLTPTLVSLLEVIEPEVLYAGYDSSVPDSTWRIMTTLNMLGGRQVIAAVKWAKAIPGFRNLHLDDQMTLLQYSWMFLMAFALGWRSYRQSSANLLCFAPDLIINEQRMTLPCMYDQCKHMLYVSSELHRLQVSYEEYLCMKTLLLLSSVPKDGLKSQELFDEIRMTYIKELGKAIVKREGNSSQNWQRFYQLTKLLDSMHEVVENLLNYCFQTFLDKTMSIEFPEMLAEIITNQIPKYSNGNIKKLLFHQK

Androgen receptor [2] = biological target: T3, Androgen receptor (Homo sapiens, UniProt P10275); test: Inhibitory activity (IC50) against human androgen receptor expressed in CV-1 cells; format: cell-based; in short: as §1
T3 sequence (P10275 whole entry): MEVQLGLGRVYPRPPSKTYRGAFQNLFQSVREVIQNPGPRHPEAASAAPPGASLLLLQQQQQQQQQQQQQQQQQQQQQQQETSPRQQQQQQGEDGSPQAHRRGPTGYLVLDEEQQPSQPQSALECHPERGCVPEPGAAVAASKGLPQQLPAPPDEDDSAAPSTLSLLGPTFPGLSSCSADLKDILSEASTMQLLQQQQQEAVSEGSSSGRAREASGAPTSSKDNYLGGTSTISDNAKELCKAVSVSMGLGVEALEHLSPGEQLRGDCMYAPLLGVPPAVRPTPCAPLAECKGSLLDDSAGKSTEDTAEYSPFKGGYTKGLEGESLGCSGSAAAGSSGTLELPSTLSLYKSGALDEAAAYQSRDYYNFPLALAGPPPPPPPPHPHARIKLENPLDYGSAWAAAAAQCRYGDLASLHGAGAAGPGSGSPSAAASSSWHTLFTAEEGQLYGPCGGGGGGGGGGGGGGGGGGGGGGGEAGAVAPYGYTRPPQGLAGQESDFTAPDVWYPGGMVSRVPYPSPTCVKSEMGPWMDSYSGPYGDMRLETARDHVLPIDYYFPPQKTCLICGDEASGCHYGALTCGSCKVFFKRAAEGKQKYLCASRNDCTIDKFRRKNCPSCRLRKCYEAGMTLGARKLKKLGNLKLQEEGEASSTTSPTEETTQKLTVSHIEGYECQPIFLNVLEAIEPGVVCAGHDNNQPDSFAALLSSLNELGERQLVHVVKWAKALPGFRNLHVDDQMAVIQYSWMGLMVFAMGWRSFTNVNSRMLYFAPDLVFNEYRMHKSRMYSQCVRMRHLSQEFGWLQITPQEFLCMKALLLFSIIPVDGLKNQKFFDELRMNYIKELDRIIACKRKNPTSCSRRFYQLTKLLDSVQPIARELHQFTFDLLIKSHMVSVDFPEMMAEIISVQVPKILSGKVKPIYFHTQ

Estrogen receptor = Estrogen receptor (Homo sapiens, UniProt Q92731+P03372); conditions: cv-1
Androgen receptor [3] = biological target: T3, Androgen receptor

Row | IC50 [1] | Ki (Glucocorticoid receptor) | IC50 (Androgen receptor [2]) | IC50 (Estrogen receptor) | Compound | IC50 (Androgen receptor [3])
1 | > 10000 nM | 173 nM | 1600 nM | > 10000 nM | CC1=CC(C)(C)Nc2ccc3c(c21)/C(=C/c1cc(F)ccc1F)Oc1ccccc1-3 | 
2 | > 10000 nM | 237 nM | 916 nM | > 10000 nM | CC1=CC(C)(C)Nc2ccc3c(c21)/C(=C/c1ccc(F)c(F)c1)Oc1ccccc1-3 | 

Row | Compound | IC50 [1] | Ki (Glucocorticoid receptor) | IC50 (Androgen receptor [2]) | IC50 (Estrogen receptor) | IC50 (Androgen receptor [3])
3 | CC1=CC(C)(C)Nc2ccc3c(c21)/C(=C/c1ccccc1C)Oc1ccccc1-3 | > 10000 nM | 564 nM |  | < 20 nM | 1060 nM
